# From ChEMBL document CHEMBL5653613 (Mol Cancer Ther, 2013)
# Activity calls are given as the source filed them. The rule behind the calls is not given here.
# How the values were obtained:
# T47D [1] = assay: Disruption of microtubule dynamics in human T47D cells assessed as formation of multipolar spindles at 5 umol/L incubated upto 72 hrs by immunofluorescence staining based analysis; format: functional, cell-based; details: dose 5.0 µmol/L
# Outline: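 T-47D cells (1 × 10^6/dish) in RPMI-1640 with 5% FBS were treated with or without 5 µmol/L for 24, 48 and 72 h. Cells were fixed in cold acetone and stained with mouse anti-α-tubulin or anti-γ-tubulin, then an FITC anti-mouse IgG secondary, plus DAPI. Fluorescence microscopy, 200× magnification.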
# T47D [2] = assay: Cytotoxicity against human T47D cells at 1 to 2.5 umol/L incubated for 72 hrs by MTS assay; format: functional, cell-based; details: dose 1-2.5 µmol/L
# MCF7 [3] = assay: Induction of apoptosis in human MCF7 cells assessed as early cells at 5 umol/L incubated for 3 days by Annexin V/PI staining based flow cytometry (reference value: 0.1 %); format: functional; details: dose 5 µmol/L; time 3 day; at 5 µM
# MCF7 [4] = assay: Induction of apoptosis in human MCF7 cells assessed as necrotic cells at 5 umol/L incubated for 3 days by Annexin V/PI staining based flow cytometry (reference value: 0.4 %); format: functional; details: dose 5 µmol/L; time 3 day; at 5 µM
# T47D [5] = assay: Induction of apoptosis in human T47D cells assessed as viable cells at 5 umol/L incubated for 3 days by Annexin V/PI staining based flow cytometry (reference value: 95.7 %); format: functional; details: 72 h, dose 5 µmol/L, time 3 day, read-out: Activity
# T47D [6] = assay: Induction of apoptosis in human T47D cells assessed as late cells at 5 umol/L incubated for 3 days by Annexin V/PI staining based flow cytometry (reference value: 2.9 %); format: functional; details: dose 5 µmol/L; time 3 day; at 5 µM
# T47D [7] = assay: Induction of apoptosis in human T47D cells assessed as necrotic cells at 5 umol/L incubated for 3 days by Annexin V/PI staining based flow cytometry (reference value: 0.6 %); format: functional; details: dose 5 µmol/L; time 3 day; at 5 µM
# ZR-75-1 [8] = assay: Induction of apoptosis in human ZR-75-1 cells assessed as viable cells at 5 umol/L incubated for 3 days by Annexin V/PI staining based flow cytometry (reference value: 95 %); format: functional; details: ZR-75-1, 72 h, dose 5 µmol/L, time 3 day, read-out: Activity
# ZR-75-1 [9] = assay: Induction of apoptosis in human ZR-75-1 cells assessed as necrotic cells at 5 umol/L incubated for 3 days by Annexin V/PI staining based flow cytometry (reference value: 0.7 %); format: functional; details: dose 5 µmol/L; time 3 day; at 5 µM
# T47D [10] = assay: Induction of polyploidy in human T47D cells at 10 umol/L incubated for 72 hrs by microscopic analysis relative to control; format: functional; details: dose 10 µmol/L, at 10 µM
# Outline: (§1)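 Cells stained with Hema-3 and photographed under a light microscope with CCD camera. Polyploid cells scored as percent of the population.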
# MCF7 [11] = assay: Induction of polyploidy in human MCF7 cells at 5 to 10 umol/L incubated for 72 hrs by microscopic analysis relative to control; format: functional; details: dose 5-10 µmol/L, at 5 to 10 µM; outline: as §1
# T47D [12] = assay: Induction of polyploidy in human T47D cell at 5 umol/L by microscopic analysis; format: functional, cell-based; details: dose 5.0 µmol/L, time 72.0 hrs, TDE = time-dependent effect
# ZR-75-1 [13] = assay: Induction of polyploidy in human ZR-75-1 cells at 5 uM incubated for 72 hrs by microscopic analysis; format: functional, cell-based; outline: as §1
# T47D [14] = assay: Induction of cell death of human T47D cells with RON-/- at 5 umol/L incubated for 72 hrs followed by media replacement without compound measured upto 10 days by microscopic analysis; format: functional, cell-based; details: dose 5.0 µmol/L
# MCF7 [15] = assay: Induction of polyploidy in human MCF7 cells assessed as cells with 16N chromosome contents at 5 uM incubated for 24 hrs by PI staining based flow cytometry (reference value: 0); format: functional
# MCF7 [16] = assay: Induction of polyploidy in human MCF7 cells assessed as cells with 2N chromosome contents at 5 uM incubated for 48 hrs by PI staining based flow cytometry (reference value: 52); format: functional
# MCF7 [17] = assay: Induction of polyploidy in human MCF7 cells assessed as cells with 4N chromosome contents at 5 uM incubated for 72 hrs by PI staining based flow cytometry (reference value: 36); format: functional
# MCF7 [18] = assay: Induction of polyploidy in human MCF7 cells assessed as cells with 8N chromosome contents at 5 uM incubated for 72 hrs by PI staining based flow cytometry (reference value: 0); format: functional
# MCF7 [19] = assay: Induction of polyploidy in human MCF7 cells assessed as cells with 16N chromosome contents at 5 uM incubated for 72 hrs by PI staining based flow cytometry (reference value: 0); format: functional
# T47D [20] = assay: Induction of polyploidy in human T47D cells assessed as cells with 4N chromosome contents at 5 uM incubated for 24 hrs by PI staining based flow cytometry (reference value: 35); format: functional
# T47D [21] = assay: Induction of polyploidy in human T47D cells assessed as cells with 16N chromosome contents at 5 uM incubated for 24 hrs by PI staining based flow cytometry (reference value: 0); format: functional
# T47D [22] = assay: Induction of polyploidy in human T47D cells assessed as cells with 8N chromosome contents at 5 uM incubated for 48 hrs by PI staining based flow cytometry (reference value: 0); format: functional
# T47D [23] = assay: Induction of polyploidy in human T47D cells assessed as cells with 16N chromosome contents at 5 uM incubated for 72 hrs by PI staining based flow cytometry (reference value: 0); format: functional
# ZR-75-1 [24] = assay: Induction of polyploidy in human ZR-75-1 cells assessed as cells with 8N chromosome contents at 5 uM incubated for 24 hrs by PI staining based flow cytometry (reference value: 0); format: functional
# ZR-75-1 [25] = assay: Induction of polyploidy in human ZR-75-1 cells assessed as cells with 16N chromosome contents at 5 uM incubated for 24 hrs by PI staining based flow cytometry (reference value: 0); format: functional
# ZR-75-1 [26] = assay: Induction of polyploidy in human ZR-75-1 cells assessed as cells with 2N chromosome contents at 5 uM incubated for 48 hrs by PI staining based flow cytometry (reference value: 48); format: functional
# ZR-75-1 [27] = assay: Induction of polyploidy in human ZR-75-1 cells assessed as cells with 4N chromosome contents at 5 uM incubated for 72 hrs by PI staining based flow cytometry (reference value: 35); format: functional
# ZR-75-1 [28] = assay: Induction of polyploidy in human ZR-75-1 cells assessed as cells with 16N chromosome contents at 5 uM incubated for 72 hrs by PI staining based flow cytometry (reference value: 0); format: functional
# MCF7 [29] = assay: Downregulation of histone H3 expression in human MCF7 cells at 5 umol/L incubated upto 72 hrs by Western blot analysis; format: functional, cell-based; details: dose 5.0 µmol/L
# Outline: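 Cells were treated with 5 µmol/L for 0, 24, 48 and 72 h. Lysates were immunoblotted for AURK-B, phospho-Ser10 histone H3 and total histone H3, with β-actin reprobe as the loading control. Detection by enhanced chemiluminescence.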
# [30] = Effect on methotrexate resistance in human ZR-75-1 cells with compound-induced polyploidy assessed as change in methotrexate-induced cytotoxicity by measuring increase in methotrexate IC50 at 5 umol/L preincubated for 72 hrs followed by compound washout and subsequent methotrexate treatment for 72 hrs by MTS assay; format: functional, cell-based
# Outline: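 Cells were first given the inducing compound for 72 h in 100-mm dishes. Polyploid cells were collected, washed and replated at 5,000 cells/well, with untreated cells at the same density as control. Methotrexate was added over a concentration range for 72 h, in triplicate. Viability was read by MTS assay and the IC50 calculated; 1 of 3 experiments shown.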
# T-47D (Homo sapiens) = assay: Disruption of microtubule dynamics in human T-47D cells at 5 umol/L incubated upto 72 hrs by immunofluorescence staining based analysis; details: dose 5.0 µmol/L
smiles,measurement,setting,value
CCOc1ccn(-c2ccc(F)cc2)c(=O)c1C(=O)Nc1ccc(Oc2ccnc(N)c2Cl)c(F)c1 [BMS-777607],Activity,T47D [1],Active
same,Activity,T47D [2],inactive
same,Activity,MCF7 [3],0.2%
same,Activity,MCF7 [4],0.5%
same,viability at 5 µM,T47D [5],87.3%
same,Activity,T47D [6],8.1%
same,Activity,T47D [7],2.4%
same,viability at 5 µM,ZR-75-1 [8],88.5%
same,Activity,ZR-75-1 [9],1.8%
same,Activity,T47D [10],86%
same,Activity,MCF7 [11],36%
same,Activity,T47D [12],Tde
same,Activity,ZR-75-1 [13],Active
same,Activity,T47D [14],inactive
same,Activity,MCF7 [15],0
same,Activity,MCF7 [16],12
same,Activity,MCF7 [17],41
same,Activity,MCF7 [18],29
same,Activity,MCF7 [19],0
same,Activity,T47D [20],20
same,Activity,T47D [21],10
same,Activity,T47D [22],23
same,Activity,T47D [23],18.5
same,Activity,ZR-75-1 [24],14
same,Activity,ZR-75-1 [25],5
same,Activity,ZR-75-1 [26],4.5
same,Activity,ZR-75-1 [27],12
same,Activity,ZR-75-1 [28],32
same,Activity,MCF7 [29],inactive
same,IC50,[30],430 nM
same,Activity,T-47D (Homo sapiens),Active
